NR1D1 modulator: modulators of Rev-erb alpha DNA binding, primary screen, biochemical, FITC-DNA, fluorescence polarization, uHTS | AID 1259318, 2017 | activity, % at 10 µM | hit rate 0.79% among 370,000 | Nuclear receptor subfamily 1 group D member 1 (Homo sapiens), P20393 | Rev-erbα–FITC-DNA binding, 90 min;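 active = activity above about 14%, limit read from the data; passing the limit was not always enough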
NR2E3 ag-1: inhibitors of NR2E3-RetCOR corepressor binding, primary screen, NR2E3 agonist project, biochemical, TR-FRET, GST-NR2E3, biotin-RetCOR; Photoreceptor-specific nuclear receptor (Homo sapiens), Q9Y5X4; 1536-well; inhibition of corepressor binding, % at 4.78 µM; hit rate 0.12% among 320,000;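 active = percent inhibition above the cutoff of mean plus 3 SD of all tested compounds, set per screening campaign, cut at about 20% in these data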
Target sequence (Q9Y5X4 whole entry, looked up): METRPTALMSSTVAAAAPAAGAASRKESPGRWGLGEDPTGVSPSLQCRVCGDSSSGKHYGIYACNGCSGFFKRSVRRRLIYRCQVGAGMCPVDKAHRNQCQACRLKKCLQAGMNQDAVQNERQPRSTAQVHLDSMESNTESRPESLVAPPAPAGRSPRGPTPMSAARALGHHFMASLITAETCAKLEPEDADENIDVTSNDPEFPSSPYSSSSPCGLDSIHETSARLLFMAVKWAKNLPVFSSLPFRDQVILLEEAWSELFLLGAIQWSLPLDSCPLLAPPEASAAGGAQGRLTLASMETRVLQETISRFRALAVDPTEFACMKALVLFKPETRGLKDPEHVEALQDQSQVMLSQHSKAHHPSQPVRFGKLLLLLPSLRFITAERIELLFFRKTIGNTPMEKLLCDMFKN
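Material – GST-tagged NR2E3 plus biotinylated RetCOR corepressor · Quantity – NR2E3 fusion 1.35 nM · Times – 5 h incubation at 4 °C · Medium – pH 7.5 Tris-based buffer · Technique – TR-FRET, Eu(K)-anti-GST donor, streptavidin-D2 acceptor, ex 340, em 617/671 nm · Benchmarks – high control biotin, low control 0.6% DMSO · Format – 1536-well plates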
PG9 Ab binder: binders of HIV-1 gp120 antibody PG9, primary screen, biochemical, TR-FRET; TR-FRET gp120-PG9 antibody binding; HIV-1 gp120 / PG9 antibody interaction; inhibition, % at 6.7 µM; hit rate 0.43% among 360,000; AID 624416, 2012; in the data active = inhibition above about 8.5%
NR2E3 ag-2: NR2E3 agonists in two-hybrid cells, primary screen, cell-based, luminescence, CHO-S, Gal4-NCOR/VP16-NR2E3 | hit rate 0.35% among 360,000 | inhibition of corepressor binding, % at 3.98 µM | Photoreceptor-specific nuclear receptor (Homo sapiens), Q9Y5X4 | luciferase | AID 602229, 2012;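 active = inhibition above the mean of all tested compounds plus 3 SD, cut at about 70% in these data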;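 note: higher means lower luciferase signal from less NR2E3 corepressor binding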
VLA-4 inh: inhibition in human VLA-4 binding assay, primary screen, VLA-4 allosteric modulator project, MLPCN library, flow cytometry, VLA-4 expressing cells; inhibition, % (about 7 µM as worked out from the volumes in the protocol); ligand binding flow cytometry; hit rate 0.2% among 330,000; AID 2557, 2010; Integrin alpha-4 (Homo sapiens), P13612; in the data active = inhibition above about 50%
VLA-4 allo CP: retest of VLA-4 allosteric modulators, confirmation, cell-based, cherry-picked plates, U937, HUTS-21 LIBS antibody | shares compounds with VLA-4 inh | U937 cells, HUTS-21 LIBS mAb binding, flow cytometry; LDV ligand present at threefold Kd | inhibition, % at 6.7 µM | hit rate 2% among 1,300 | AID 2813, 2010; in the data active = inhibition above about 40%
Hits are given with their value; . = inactive; / = no result shown; ! = repeats disagree. A selection: hits, their analogues and other compounds. The true share with any hit is near 1.6%.

SMILES	NR1D1 modulator	NR2E3 ag-1	PG9 Ab binder	NR2E3 ag-2	VLA-4 inh	VLA-4 allo CP
CC(=O)CC[C@H]1CC[C@]2(CCCN(S(=O)(=O)c3ccccc3)C2)O1	.	/	/	/	/	/
COc1ccc(C(=O)N2CCC(C(=O)Nc3ccccc3OC)CC2)cc1	.	.	.	.	57	.
COCC(C)n1c(C)cc(C(=O)CSc2ccc(NC(C)=O)cc2)c1C (centres undefined)	.	.	.	.	.	/
Cc1ccc(S(=O)(=O)N2[C@@H](c3ccc(C#N)cc3)C(C(=O)O)=C[C@H]2CC2CCCC2)cc1	.	/	.	.	.	/
C[C@H]1C(=O)[C@]23C[C@H]1CC[C@H]2[C@]1(C)[C@@H](O)CC[C@@](C)(C(=O)O)[C@H]1C[C@@H]3O	.	/	/	/	/	/
CC(NC(=O)NC1CCCCC1)c1ccc2c(c1)OCO2 (centres undefined)	.	.	.	.	.	.
CCOC(=O)N1CCN(C(=O)C[C@H]2C[C@@]3(C(=O)OC)C(=C[C@H](COCc4ccccc4)O[C@@H]3C)N(Cc3ccc(Cl)cc3Cl)C2=O)CC1	.	/	/	/	/	/
Cc1cccc(-n2c(-c3ccc(Br)o3)n[nH]c2=S)c1	.	.	.	.	.	/
O=C(CSc1nnc(Cc2cc(=O)[nH]c(=O)[nH]2)n1-c1ccccc1)N1CCCC1	.	.	.	.	.	.
CC1Cc2ccccc2N1c1ncnc(N)c1[N+](=O)[O-] (centres undefined)	.	.	.	.	53	.
O=C(c1cc(-c2ccncc2)nc2ccc(Br)cc12)N1CCN(c2ccccn2)CC1	.	.	.	.	.	.
CCOC(=O)c1c(NC(=O)COc2ncnc3sccc23)sc2c1CCC2	.	.	.	.	70	.
Cc1ccc(NC(=O)C2CCCN2S(=O)(=O)c2cccnc2)cc1C (centres undefined)	.	/	/	/	/	/
CC(=O)N1C2=CCCC3CCCCC23c2ccccc21 (centres undefined)	.	/	.	.	/	/
COCCNC(=O)/C(C#N)=C/c1cccc(/C=C(\C#N)C(=O)NCCOC)c1	.	.	.	.	50	.
O=Nc1c(O)n(Cc2ccccc2)c2ccccc12	.	.	.	.	.	/
O=C(NCCOc1ccccc1)c1ccccc1SCC(=O)N1CCCC1	.	.	.	.	.	/
CCOc1ccccc1N(CC(=O)NC1CCCCC1)C(=O)CCC(=O)Nc1cc(C)ccn1	.	.	.	.	.	/
CCCCC[C@@H]1C=C(C(=O)O)[C@H](c2ccc(Br)cc2)N1S(=O)(=O)c1ccc(C)cc1	.	/	.	.	.	.
O=C(c1ccc(Br)cc1)c1cc([N+](=O)[O-])ccc1N1CCOCC1	.	.	.	.	.	.
CN(C)CCCNC(=O)C[C@@H]1CC[C@@H]2[C@H](COc3ccc(NC(=O)c4cccc(F)c4)cc3C(=O)N2C)O1	.	/	/	/	/	/
O=c1cc(C(F)(F)F)nc(-n2[nH]c3c(c2=O)CCCC3)[nH]1	.	.	.	.	50	.
O=C(NCc1ccccc1)[C@@H]1CCCN1C(=O)[C@H]1CCCN1C(=O)c1ccccc1Cl	.	/	.	/	/	/
C#CC1CN(Cc2ccccc2)CC(C#C)N1C (centres undefined)	.	.	.	.	62	.
CCOC(=O)C1CCCN(C2CC(=O)N(c3ccccc3)C2=O)C1 (centres undefined)	.	.	.	.	.	/
SMILES	NR1D1 modulator	NR2E3 ag-1	PG9 Ab binder	NR2E3 ag-2	VLA-4 inh	VLA-4 allo CP
CCSc1nc(-c2ccc(OC)cc2)cc(-c2ccccc2)c1C#N	.	.	.	.	.	/
O=C(c1cc([N+](=O)[O-])ccc1N1CCOCC1)N1CCCCC1	.	.	.	.	.	/
CC(=O)Oc1ccc(NC(=O)Cc2ccccc2)c(C(=O)O)c1	.	.	.	.	52	.
CSc1ccc(Cl)c(C(=O)Nc2ccc(Cl)cn2)c1	.	.	.	.	.	/
COc1cccc(N2CCN(CC(=O)NCc3cccc(OC)c3OC)CC2)c1	.	/	/	/	/	/
O=C1NC(=O)C(=O)N1	.	.	.	.	.	/
COc1cc(CN2CCCCC2C(=O)Nc2ccc(Oc3ccccc3)nc2)ccc1O (centres undefined)	.	.	.	.	.	/
CCN(CC)C(=O)CC[C@H]1CC[C@]2(CCCN(Cc3ccccn3)C2)O1	.	/	/	/	/	/
CC(O)(c1cccc(F)c1)c1nc(-c2cccc3cccnc23)cs1 (centres undefined)	.	/	.	.	/	/
CCCC[C@@H]1C=C(C(=O)O)[C@H](c2ccc3c(c2)OCO3)N1S(=O)(=O)c1ccc(C)cc1	.	/	.	.	.	.
COC(=O)[C@]12C[C@H](CC(=O)N3CCOCC3)C(=O)N(CCc3ccc(OC)c(OC)c3)C1=C[C@H](C(C)C)O[C@@H]2C1CC1	.	/	/	/	/	/
COc1ccc(C(C)(C)C)cc1NC(=O)COC(=O)c1cc(SC)ccc1Cl	.	.	.	.	.	/
CCCCCCCC(=O)N[C@H]1CC[C@@]23CCCN2C(=O)CCC[C@H]3[C@H]1CCC	.	/	/	/	/	/
COc1ccc(N2C(=O)CC(N(Cc3ccc(S(N)(=O)=O)cc3)C(C)=O)C2=O)cc1 (centres undefined)	.	.	.	.	.	.
O=C(CCc1ccccc1)N[C@H]1[C@@H](OC(=O)c2cccnc2)CCC[C@]12C(=O)N(Cc1ccccc1)c1ccccc12	.	/	/	/	/	/
Cc1ccc(C(=O)N2CCC(C(=O)c3ccc(F)cc3)CC2)cc1	.	/	.	.	/	/
CCOc1ccc(NC(=O)COC(=O)c2c(OC)cccc2OC)cc1	.	.	.	.	.	.
CCc1nn(C(C)C(=O)N2CCN(c3ccc(OC)cc3)CC2)c(=O)c2cc3occc3n12 (centres undefined)	.	.	.	.	.	/
CCN1CCN(Cc2ccc(NC(=O)c3cc(NC(=O)N4CCNC4=O)cc(OC)c3)cc2C(F)(F)F)CC1	.	.	.	.	55	.
Cc1ccccc1C(=O)N1CCC(C(=O)Nc2ccccn2)CC1	.	.	.	.	51.4	.
CNc1nc(N(C)C)nc(N(C)C)n1	.	.	.	.	59	.
CC(=O)c1ccc(S(=O)(=O)Nc2ccc(-n3cnnn3)cc2)cc1	.	.	.	.	.	/
CCCCCCCCOC(=O)c1ccc(N)cc1	.	.	.	.	50	.
N#Cc1c(-c2ccc(Cl)cc2Cl)nc2n(c1=O)CCS2	.	.	.	.	92	.
COC(=O)c1ccccc1NC(=O)C1CCN(C(=O)c2cc(OC)cc(OC)c2)CC1	.	.	.	.	.	.
C=C(C)CN(CC)C(=O)CN1C(=O)NC(C)(c2ccc3ccccc3c2)C1=O (centres undefined)	.	.	.	.	50	.
O=C(NCCc1ccccc1)C1CCN(C(=O)c2ccc(F)cc2)CC1	.	.	.	.	.	/
Cc1ccc(S(=O)(=O)N2[C@@H](c3ccc(Cl)cc3)C(C(=O)O)=C[C@H]2CC2CCCC2)cc1	.	/	.	.	.	.
COc1ccc(OC)c(N(CC(=O)Nc2cccnc2)S(=O)(=O)c2ccccc2)c1	.	.	.	.	63.1	.
